# Screens (PubChem)
# 697 NFkB inh: inhibitors of PMA/ionomycin-induced NF-kB reporter, 697 cells, primary screen, B-cell NF-kB inhibitor project, cell-based, luminescence, uHTS. inhibition, % at 4 µM. actives 0.33% (n = 330,000). 697 B-cell NF-kB luciferase reporter, 16 h; in the data active = inhibition above about 35%
# hiPSC survival: enhancers of single-cell hiPSC survival, primary screen, ATPlite luminescence; 100% = ROCK inhibitor wells, 0% = DMSO; survival enhancement, % at 20 µM; actives 0.044% (n = 360,000); in the data active = survival enhancement above about 18%;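 also: cells exposed to compounds for 16 hours before the ATP read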
# Gli-Sufu antag: Gli-Sufu pathway antagonists, primary screen, luciferase luminescence, Sufu-KO-LIGHT cells, uHTS; inhibition, % at 5 µM; Sufu-KO-LIGHT fibroblasts, Gli luciferase reporter luminescence; AID 588413, 2011; actives 0.74% (n = 340,000);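 active = inhibition above about 55%, limit read from the data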;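 also: 0% = DMSO-treated cells and 100% = wells with medium but no cells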
# TAG inh: inhibitors of triacylglycerol accumulation, primary screen, cell-based, uHTS, fluorescence, H9c2 | H9c2 cells, Nile Red lipid (TAG) fluorescence; cells loaded with 200 µM oleic acid | inhibition, % at 12.5 µM | actives 0.66% (n = 230,000);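 active = pattern-corrected inhibition of lipid staining of at least 50% with the nuclear-stain viability signal not falling by more than 50%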;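 also: 0% = DMSO wells and 100% = triacsin C control wells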
# Lipid droplet: inhibitors of hepatocyte lipid droplet formation, primary screen, imaging, high-throughput imaging, BODIPY stain; AML12 mouse hepatocytes, oleate lipid droplets; inhibition, % at 6.5 µM; actives 0.4% (n = 240,000); AID 1656, 2009;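 active = lipid droplet intensity inhibited by at least 50%, with more than 500 cells counted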
#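 Assay system: AML12 mouse liver cells | Compound: 6.5 µM single-point dosing | Schedule: Overnight exposure | Technique: Fluorescence imaging, 20x objective, two fields per well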
# Jurkat NFkB inh: inhibitors of induced NF-kB luciferase reporter, primary screen, TCR NF-kB activation inhibitor project, cell-based, luminescence, uHTS. Jurkat, PMA/ionomycin-induced NF-kB luciferase reporter. inhibition, % at 4 µM. actives 0.53% (n = 330,000). AID 435003, 2010; in the data active = inhibition above about 50%
# H9c2 TAG conf: triacylglycerol accumulation inhibitors, retest, confirmation, cell-based, single concentration, Nile Red fluorescence, H9c2. shares compounds with TAG inh. H9c2 lipid accumulation; cells loaded with 200 µM oleic acid. inhibition, % at 12.5 µM. actives 71% (n = 990);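 active = mean inhibition across replicates of 40% or more; inactive = mean inhibition below 40%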;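 also: plate controls were DMSO only wells for no effect and Triacsin C treated wells for full effect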
# * hit, by the source's call; u = inconclusive; x = no result given. An excerpt weighted towards active compounds, which were near 1.8% of everything screened.
SMILES,697 NFkB inh,hiPSC survival,Gli-Sufu antag,TAG inh,Lipid droplet,Jurkat NFkB inh,H9c2 TAG conf
COc1cc(NC(=O)c2nccn2C)cc(C(=O)Nc2cccc(C(F)(F)F)c2)c1,-24,-1,-5,107*,7,44,26
CCOC(=O)C1(CCOc2ccccc2)CCN(Cc2ccccc2O)CC1,x,0,3,-8,x,x,x
CCOc1ccccc1CN1CCNC(=O)C1CC(=O)NCc1ccccn1 (stereo not drawn),-20,0,16,-19,11,-10,x
Cc1cccc(C(=O)N2CCCC(N3CCN(Cc4ccc5c(c4)OCO5)CC3)C2)n1 (stereo not drawn),-21,0,3,11,2,-18,x
COC(=O)c1cnc(SCc2ccc([N+](=O)[O-])cc2)n1C,-16,1,2,-13,u,-7,x
Nc1cc2c(cc1Br)[nH]c(=O)c1ccccc12,x,4,22,77*,x,x,62*
CCOC(=O)c1sc2nc(CSc3ccccc3)nc(NCCN(C)C)c2c1C,1,0,16,52*,6,1,62*
CC(C)n1cc(/C=C2/NC(=O)N(c3cccc(Cl)c3)C2=O)c2ccccc21,-1,0,11,55*,-2,32,23
